From ChEMBL document CHEMBL1147665, “Design, synthesis, and biological evaluation of 4-alkyliden-beta lactams: new products with promising antibiotic activity against resistant bacteria” (J Med Chem, 2006)
In brackets after ≈: the same amount, converted by molar mass.

How the values were obtained:
Assay type in all cases: functional
Streptococcus pyogenes = test: Antibacterial activity against Streptococcus pyogenes
Summary of the method: (§1)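 Broth microdilution MIC per CLSI guidelines in Mueller-Hinton broth: serial 2-fold dilutions, inoculum 5 × 10⁵ CFU/mL in equal volume, 35 °C for 16-20 h. MIC = lowest concentration with no visible turbidity. Recent clinical isolates (43 total, Gram-positive and Gram-negative); values given as MIC ranges, MIC₅₀ and MIC₉₀ per species.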

Streptococcus pneumoniae = test: Antibacterial activity against Streptococcus pneumoniae; summary of the method: as §1
Enterococcus = test: Antibacterial activity against Enterococcus spp; summary of the method: as §1
Staphylococcus aureus [1] = test: Antibacterial activity against methicillin-susceptible Staphylococcus aureus; summary of the method: as §1
[2] = test system: Staphylococcus epidermidis; test: Antibacterial activity against Staphylococcus epidermidis; summary of the method: as §1
Haemophilus influenzae = test: Antibacterial activity against Haemophilus influenzae; summary of the method: as §1
Staphylococcus aureus [3] = test: Antibacterial activity against methicillin-resistant Staphylococcus aureus
Summary of the method: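 Clinical isolates (3 MRSA in a 43-strain panel). Broth microdilution per CLSI, serial 2-fold dilutions in Mueller-Hinton broth, inoculum 5 × 10⁵ CFU/mL, 35 °C for 16-20 h. MIC = lowest concentration with no visible turbidity; reported as MIC range, MIC₅₀ and MIC₉₀ across isolates.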

SMILES | MIC50 (Streptococcus pyogenes) | MIC90 (Streptococcus pyogenes) | MIC50 (Streptococcus pneumoniae) | MIC90 (Streptococcus pneumoniae) | MIC50 (Enterococcus) | MIC90 (Enterococcus) | MIC50 (Staphylococcus aureus [1]) | MIC90 (Staphylococcus aureus [1]) | MIC50 [2] | MIC90 [2] | MIC50 (Haemophilus influenzae) | MIC90 (Haemophilus influenzae) | MIC50 (Staphylococcus aureus [3]) | MIC90 (Staphylococcus aureus [3])
C[C@@H](O[Si](C)(C)C(C)(C)C)[C@H]1C(=O)N/C1=C\C(=O)N[C@@H](Cc1ccc(O)cc1)C(=O)OC(C)(C)C | > 128 µg/mL | > 128 µg/mL | > 128 µg/mL | > 128 µg/mL | > 128 µg/mL | > 128 µg/mL | > 128 µg/mL | > 128 µg/mL | > 128 µg/mL | > 128 µg/mL | > 128 µg/mL | > 128 µg/mL |  | 
CCOC(=O)/C=C1\NC(=O)[C@@H]1[C@@H](C)OC(=O)c1cc(O)c(O)c(O)c1 | > 128 µg/mL | > 128 µg/mL | 128 µg/mL (≈ 364 µM) | > 128 µg/mL | > 128 µg/mL | > 128 µg/mL | 128 µg/mL (≈ 364 µM) | 128 µg/mL (≈ 364 µM) | 16 µg/mL (≈ 45.5 µM) | 64 µg/mL (≈ 182 µM) | 128 µg/mL (≈ 364 µM) | 128 µg/mL (≈ 364 µM) | 128 µg/mL (≈ 364 µM) | 128 µg/mL (≈ 364 µM)
C[C@@H](O)[C@H]1C(=O)N/C1=C\C(=O)O | 128 µg/mL (≈ 748 µM) | 128 µg/mL (≈ 748 µM) | 128 µg/mL (≈ 748 µM) | 128 µg/mL (≈ 748 µM) | > 128 µg/mL | > 128 µg/mL | > 128 µg/mL | > 128 µg/mL | > 128 µg/mL | > 128 µg/mL | > 128 µg/mL | > 128 µg/mL |  | 
C[C@@H](O[Si](C)(C)C(C)(C)C)[C@H]1C(=O)N/C1=C\C(=O)OCc1cc(C(F)(F)F)cc(C(F)(F)F)c1 | 128 µg/mL (≈ 250 µM) | > 128 µg/mL | 128 µg/mL (≈ 250 µM) | > 128 µg/mL | > 128 µg/mL | > 128 µg/mL | > 128 µg/mL | > 128 µg/mL | > 128 µg/mL | > 128 µg/mL | > 128 µg/mL | > 128 µg/mL |  | 
C[C@@H](O[Si](C)(C)C(C)(C)C)[C@H]1C(=O)N/C1=C\C(=O)O | 128 µg/mL (≈ 448 µM) | > 128 µg/mL | 128 µg/mL (≈ 448 µM) | 128 µg/mL (≈ 448 µM) | 128 µg/mL (≈ 448 µM) | 128 µg/mL (≈ 448 µM) | > 128 µg/mL | > 128 µg/mL | > 128 µg/mL | > 128 µg/mL | > 128 µg/mL | > 128 µg/mL |  | 
CCOC(=O)/C=C1\NC(=O)[C@@H]1[C@@H](C)OC(=O)c1cc(OC)c(OC)c(OC)c1 | 128 µg/mL (≈ 325 µM) | > 128 µg/mL | 128 µg/mL (≈ 325 µM) | 128 µg/mL (≈ 325 µM) | > 128 µg/mL | > 128 µg/mL | > 128 µg/mL | > 128 µg/mL | 128 µg/mL (≈ 325 µM) | > 128 µg/mL | 128 µg/mL (≈ 325 µM) | > 128 µg/mL |  | 
COc1cc(C(=O)O[C@H](C)[C@H]2C(=O)N/C2=C\C(=O)O)cc(OC)c1OC | > 128 µg/mL | > 128 µg/mL | 128 µg/mL (≈ 350 µM) | 128 µg/mL (≈ 350 µM) | > 128 µg/mL | > 128 µg/mL | > 128 µg/mL | > 128 µg/mL | > 128 µg/mL | > 128 µg/mL | 128 µg/mL (≈ 350 µM) | 128 µg/mL (≈ 350 µM) |  | 
COc1cc(C(=O)O[C@H](C)[C@H]2C(=O)N/C2=C\C(=O)O)cc(OC)c1O | > 128 µg/mL | > 128 µg/mL | 128 µg/mL (≈ 364 µM) | 128 µg/mL (≈ 364 µM) | > 128 µg/mL | > 128 µg/mL | > 128 µg/mL | > 128 µg/mL | > 128 µg/mL | > 128 µg/mL | 128 µg/mL (≈ 364 µM) | 128 µg/mL (≈ 364 µM) |  | 
CCOC(=O)/C=C1\NC(=O)[C@@H]1[C@@H](C)O[Si](C)(C)C(C)(C)C | 128 µg/mL (≈ 408 µM) | 128 µg/mL (≈ 408 µM) | 128 µg/mL (≈ 408 µM) | 128 µg/mL (≈ 408 µM) | > 128 µg/mL | > 128 µg/mL | > 128 µg/mL | > 128 µg/mL | > 128 µg/mL | > 128 µg/mL | 128 µg/mL (≈ 408 µM) | 128 µg/mL (≈ 408 µM) |  | 
CCOC(=O)C[C@H]1NC(=O)[C@@H]1[C@@H](C)O[Si](C)(C)C(C)(C)C | > 128 µg/mL | > 128 µg/mL | > 128 µg/mL | > 128 µg/mL | > 128 µg/mL | > 128 µg/mL | > 128 µg/mL | > 128 µg/mL | > 128 µg/mL | > 128 µg/mL | 128 µg/mL (≈ 406 µM) | > 128 µg/mL |  | 
C[C@@H](O[Si](C)(C)C(C)(C)C)[C@H]1C(=O)N/C1=C\C(=O)Oc1cc(O)cc(O)c1 | 16 µg/mL (≈ 40.7 µM) | 16 µg/mL (≈ 40.7 µM) | 16 µg/mL (≈ 40.7 µM) | 16 µg/mL (≈ 40.7 µM) | 64 µg/mL (≈ 163 µM) | 64 µg/mL (≈ 163 µM) | 32 µg/mL (≈ 81.3 µM) | 32 µg/mL (≈ 81.3 µM) | 32 µg/mL (≈ 81.3 µM) | 64 µg/mL (≈ 163 µM) |  |  | 32 µg/mL (≈ 81.3 µM) | 64 µg/mL (≈ 163 µM)
C[C@@H](O[Si](C)(C)C(C)(C)C)[C@H]1C(=O)N/C1=C\C(=O)OCc1ccccc1 | 128 µg/mL (≈ 341 µM) | > 128 µg/mL | 128 µg/mL (≈ 341 µM) | 128 µg/mL (≈ 341 µM) | > 128 µg/mL | > 128 µg/mL | > 128 µg/mL | > 128 µg/mL | > 128 µg/mL | > 128 µg/mL | 128 µg/mL (≈ 341 µM) | > 128 µg/mL |  | 
CCOC(=O)/C=C1\NC(=O)[C@@H]1[C@@H](C)OC(=O)c1cc(OCc2ccccc2)c(O)c(OCc2ccccc2)c1 | > 128 µg/mL | > 128 µg/mL | > 128 µg/mL | > 128 µg/mL | > 128 µg/mL | > 128 µg/mL | > 128 µg/mL | > 128 µg/mL | > 128 µg/mL | > 128 µg/mL | 128 µg/mL (≈ 241 µM) | 128 µg/mL (≈ 241 µM) |  | 
C[C@@H](O[Si](C)(C)C(C)(C)C)[C@H]1C(=O)N/C1=C\C(=O)OCc1cc(O)cc(O)c1 | 32 µg/mL (≈ 78.5 µM) | 32 µg/mL (≈ 78.5 µM) | 32 µg/mL (≈ 78.5 µM) | 32 µg/mL (≈ 78.5 µM) | 128 µg/mL (≈ 314 µM) | 128 µg/mL (≈ 314 µM) | 64 µg/mL (≈ 157 µM) | 64 µg/mL (≈ 157 µM) | 128 µg/mL (≈ 314 µM) | > 128 µg/mL |  |  | 64 µg/mL (≈ 157 µM) | 128 µg/mL (≈ 314 µM)
CCOC(=O)/C=C1\NC(=O)[C@@H]1[C@@H](C)OC(=O)c1cc(OCc2ccccc2)c(OCc2ccccc2)c(OCc2ccccc2)c1 | > 128 µg/mL | > 128 µg/mL | > 128 µg/mL | > 128 µg/mL | > 128 µg/mL | > 128 µg/mL | > 128 µg/mL | > 128 µg/mL | > 128 µg/mL | > 128 µg/mL | > 128 µg/mL | > 128 µg/mL |  | 
CCOC(=O)/C=C1\NC(=O)[C@@H]1[C@@H](C)OC(=O)c1ccc(O)cc1 | 128 µg/mL (≈ 401 µM) | > 128 µg/mL | 128 µg/mL (≈ 401 µM) | 128 µg/mL (≈ 401 µM) | > 128 µg/mL | > 128 µg/mL | > 128 µg/mL | > 128 µg/mL | 8 µg/mL (≈ 25.1 µM) | > 128 µg/mL |  |  |  | 
CCOC(=O)/C=C1\NC(=O)[C@@H]1[C@@H](C)OC(=O)c1ccccc1 | > 128 µg/mL | > 128 µg/mL | > 128 µg/mL | > 128 µg/mL | > 128 µg/mL | > 128 µg/mL | > 128 µg/mL | > 128 µg/mL | > 128 µg/mL | > 128 µg/mL | > 128 µg/mL | > 128 µg/mL |  | 
